Screens deposited in PubChem by Sanford-Burnham Center for Chemical Genomics.
Rows were chosen to be rich in hits. Some 1.9% of all compounds tested hit in one or more screens of this group.
TAG inh – inhibitors of triacylglycerol accumulation; H9c2 cells, Nile Red lipid (TAG) fluorescence; cells loaded with 200 µM oleic acid; 230,000 tested, 0.66% active; inhibition, % at 12.5 µM;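 active = pattern-corrected inhibition of lipid staining of at least 50% with the nuclear-stain viability signal not falling by more than 50%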;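 note: 0% = DMSO wells and 100% = triacsin C control wells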
APJ antagonist – blocks the human apelin receptor APJ | inhibition, % at 20 µM | 330,000 tested, 0.32% active | CHO-K1 APJ beta-arrestin complementation, luminescence | P35414;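 active = inhibition above about 40% at 20 µM, limit read from the data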;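 note: cells challenged with 10 nM apelin-13 agonist together with compound; plate controls were apelin-13 plus DMSO wells for no effect and DMSO wells lacking apelin-13 for full effect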
EBI2 antag – blocks human EBI2 receptor beta-arrestin signaling; P32249; EBI2 beta-arrestin recruitment, luminescence, 7a,25-OHC stimulated; inhibition, % at 5 µM; 360,000 tested, 0.81% active; AID 651636; in the data active = inhibition above about 38%;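 note: enzyme fragment complementation signal reports receptor beta-arrestin coupling in cells; 0% = agonist plus DMSO wells and 100% = wells without agonist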
APJ ag – agonists of human APJ apelin receptor | P35414 | CHO-K1 APJ PathHunter beta-arrestin, luminescence; 0% DMSO wells, 100% apelin | activation, % at 20 µM | 330,000 tested, 0.11% active | AID 2520;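 active = activation more than six SD over the plate average, tested at 20 µM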;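 note: 0% = DMSO alone and 100% = apelin-13 at 10 nM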
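Assay system: CHO-K1 cells stably expressing ProLink-tagged human APJ and arrestin–beta-gal acceptor. Compound dosing: 20 µM single point, 1% DMSO. Times: 16-18 h seeding, 90 min dark compound exposure, 60 min detection. Detection: beta-gal luminescence. Evaluation: APJ–arrestin association signal. Controls: negative DMSO alone, positive Apelin-13 at 10 nM.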
CCR6 antagonist – blocks CCL20-driven beta-arrestin recruitment at human CCR6. inhibition, % at 20 µM. 340,000 tested, 0.49% active. AID 493098. P51684. CHO-K1 CCR6 PathHunter beta-arrestin, luminescence, CCL20-stimulated;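 active = compounds whose inhibition of the agonist-driven luminescence signal at 20 µM reaches about 50%, limit read from the data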;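 note: cells stimulated with CCL20 at 14 nM final; plate controls were DMSO with CCL20 for no effect and DMSO without agonist for full effect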
Target sequence (P51684 whole entry, looked up): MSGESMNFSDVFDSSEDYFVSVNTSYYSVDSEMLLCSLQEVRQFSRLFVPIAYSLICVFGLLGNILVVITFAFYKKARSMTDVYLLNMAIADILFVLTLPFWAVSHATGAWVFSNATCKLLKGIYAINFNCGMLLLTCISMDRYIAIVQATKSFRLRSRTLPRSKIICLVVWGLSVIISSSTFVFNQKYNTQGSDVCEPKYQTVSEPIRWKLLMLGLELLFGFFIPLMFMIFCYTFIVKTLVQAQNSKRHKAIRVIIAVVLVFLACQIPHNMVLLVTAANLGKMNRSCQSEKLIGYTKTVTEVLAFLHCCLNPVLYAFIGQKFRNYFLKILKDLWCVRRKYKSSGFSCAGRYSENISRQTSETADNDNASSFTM
CXCR6 inh – CXCR6 (human) receptor inhibition; CHO-K1 PathHunter CXCR6 beta-arrestin, luminescence; inhibition, % at 20 µM; 360,000 tested, 0.36% active; AID 602244; in the data active = inhibition above about 34%, passing the limit was not always enough;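 note: antagonist mode with CXCL16 agonist at 10 nM final; 0% = 10 nM CXCL16 with DMSO and 100% = unstimulated wells without agonist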
APJ ag confirm – confirmation of human APJ apelin receptor agonists; 310 tested, 10% active; shares compounds with APJ ag; activation, % at 20 µM; CHO-K1 APJ PathHunter beta-arrestin, luminescence; AID 2764;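 active = activation above 40%, taking the highest of four retests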;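 note: plate controls were DMSO wells for no effect and apelin-13 at 10 nM for full effect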
* = called active by the depositor.

What do the screens show for `Cc1ccccc1-c1nnc(SCC(=O)N2CCCC2)o1`?
APJ antagonist: -3; EBI2 antag: -5; APJ ag: -3; CCR6 antagonist: 6; CXCR6 inh: 2

Results for CCN1CCN(CCNC(=O)c2cc(Cl)c(NC(=O)C3=C(C)OCCS3)cc2OC)CC1 ?
APJ antagonist: -13; EBI2 antag: 7; APJ ag: 24*; CCR6 antagonist: -7; CXCR6 inh: 5; APJ ag confirm: 2

What do the screens show for `COc1cc2nc(Cl)nc(N3CCN(C)CC3)c2cc1OC`?
APJ antagonist: 0; APJ ag: -3

Results for Cc1cc(C)n(-c2nc(N(c3ccccc3)c3ccccc3)nc(-n3nc(C)cc3C)n2)n1 ?
APJ antagonist: -14; EBI2 antag: -86; APJ ag: 36*; CCR6 antagonist: 17; CXCR6 inh: 32; APJ ag confirm: 14

How did Cc1ccc(CNC(=O)CCn2cc(-c3ccc(C)cc3)nc2CCN)cc1 do in these assays?
TAG inh: 10; APJ antagonist: 7; EBI2 antag: -1; APJ ag: -7; CCR6 antagonist: 13; CXCR6 inh: -5

How did CN1CCC(N(C)S(=O)(=O)c2ccc(NC(=O)COc3ccc(F)cc3)cc2)CC1 do in these assays?
TAG inh: 1; APJ antagonist: -5; EBI2 antag: -4; APJ ag: -1; CCR6 antagonist: 4; CXCR6 inh: -2

Results for COC(=O)CNc1cc(S(=O)(=O)N2CCCCC2)ccc1Oc1ccc(C(=O)OC)cc1 ?
APJ antagonist: -27; EBI2 antag: 14; APJ ag: -2; CCR6 antagonist: 20; CXCR6 inh: -1

How did CC(=O)NCCOc1nc(N(C)C)nc(N2CCOCC2)n1 do in these assays?
TAG inh: 0; APJ antagonist: 20; EBI2 antag: -4; APJ ag: 8; CCR6 antagonist: -9; CXCR6 inh: 1

What do the screens show for `COc1ccc(NS(=O)(=O)c2ccc(N/N=C/c3ccc(N4CCOCC4)cc3)c([N+](=O)[O-])c2)cc1`?
APJ antagonist: 19; EBI2 antag: 1; APJ ag: -2; CCR6 antagonist: 21; CXCR6 inh: 2

How did Cc1ccc(Cl)cc1NC(=O)c1cc2ccccc2cc1O do in these assays?
TAG inh: 0; APJ antagonist: -70; EBI2 antag: -3; APJ ag: 22*; CCR6 antagonist: -66; CXCR6 inh: -16; APJ ag confirm: 33

How did Cc1ccc(-c2nn(-c3ccccc3)cc2/C=C/C(=O)OCC(=O)NC2CC2)o1 do in these assays?
TAG inh: 20; APJ antagonist: -27; EBI2 antag: -15; APJ ag: 12*; CCR6 antagonist: -10; CXCR6 inh: -6; APJ ag confirm: 5

What do the screens show for `CC1=CC(=O)C(C(C)C)=C/C1=N/OS(=O)(=O)c1ccccc1`?
TAG inh: 98; APJ antagonist: -35; EBI2 antag: -44; APJ ag: 185*; CCR6 antagonist: 7; CXCR6 inh: -3; APJ ag confirm: 78*

What do the screens show for `CCOc1ccccc1C(=O)NCC(=O)NNC(=O)c1csc(N2CCOCC2)n1`?
TAG inh: 16; EBI2 antag: -3; CXCR6 inh: 3

What do the screens show for `CC1=NOC(=O)/C1=C\c1ccc(-c2cccc(Cl)c2)o1`?
TAG inh: 7; APJ antagonist: -24; EBI2 antag: -9; APJ ag: 15*; CXCR6 inh: 96*; APJ ag confirm: 16

How did O=C(Nc1ccc(Cl)c([N+](=O)[O-])c1)ONC1=NCCCCC1 do in these assays?
TAG inh: 6; APJ antagonist: -60; EBI2 antag: -11; APJ ag: 16*; CCR6 antagonist: -15; CXCR6 inh: -9; APJ ag confirm: 18

What do the screens show for `COC1(C)CC2C(CC1OC(=O)c1cc([N+](=O)[O-])cc([N+](=O)[O-])c1)C2(C)C` (centres undefined)?
APJ antagonist: -52; EBI2 antag: 5; APJ ag: 13*; CCR6 antagonist: -61; CXCR6 inh: -12; APJ ag confirm: 21

How did CN(c1ccccc1)S(=O)(=O)c1cccc(NC(=O)c2cc(=O)c3ccccc3o2)c1 do in these assays?
TAG inh: 8; APJ antagonist: -10; EBI2 antag: -13; APJ ag: 12*; CCR6 antagonist: -13; CXCR6 inh: 2; APJ ag confirm: 5

Results for COc1ccc(/C(N)=N/OC(=O)c2ccc(OC)c([N+](=O)[O-])c2)cc1OC ?
TAG inh: 0; APJ antagonist: -72; EBI2 antag: -1; APJ ag: 18*; CCR6 antagonist: -10; CXCR6 inh: -4; APJ ag confirm: 34

Results for Cc1c(C(=O)Nc2cccc(C(F)(F)F)c2)oc2ccc(S(=O)(=O)N3CCOCC3)cc12 ?
APJ antagonist: -18; EBI2 antag: -26; APJ ag: 21*; CCR6 antagonist: -17; CXCR6 inh: -6; APJ ag confirm: 17

Results for COc1cc2c3nnc(-c4ccc(F)cc4)c-3cn(Cc3ccccc3)c2cc1OC ?
TAG inh: -390; APJ antagonist: 18; EBI2 antag: 2; APJ ag: 24*; CCR6 antagonist: 4; CXCR6 inh: -4; APJ ag confirm: 36

Results for COC(=O)c1ccccc1NC(=O)CCC(=O)N1CC(C)Oc2ccc(C)cc21 (centres undefined) ?
TAG inh: -2; APJ antagonist: 2; EBI2 antag: 5; APJ ag: -4; CCR6 antagonist: 1; CXCR6 inh: 5

How did COc1cccc(Nc2nc(NCC3CCCO3)c3ccccc3n2)c1 (centres undefined) do in these assays?
TAG inh: 5; APJ antagonist: -12; EBI2 antag: -14; APJ ag: 14*; CCR6 antagonist: 1; CXCR6 inh: -8; APJ ag confirm: 10

How did COc1ccc(CC2=CC(=O)c3ccccc3C2=O)cc1 do in these assays?
TAG inh: -17; APJ antagonist: 20; EBI2 antag: 23; APJ ag: 5; CCR6 antagonist: 38; CXCR6 inh: 41*

Results for O=C(c1cc(F)c(F)c(F)c1F)N1CCN(C(=O)C2CCCO2)CC1 (centres undefined) ?
TAG inh: -16; APJ antagonist: 11; EBI2 antag: -4; APJ ag: -1; CCR6 antagonist: 8; CXCR6 inh: 6

How did COc1cccc(C(=O)OCC(=O)N2CCc3ccccc3C2)c1OC do in these assays?
TAG inh: -2; APJ antagonist: 1; EBI2 antag: -3; APJ ag: -4; CCR6 antagonist: 2; CXCR6 inh: 0

How did CCOc1ccc(CN(C)CC(=O)NCc2ccccc2Cl)cc1 do in these assays?
TAG inh: -9; APJ antagonist: -13; EBI2 antag: 3; APJ ag: 0; CCR6 antagonist: 8; CXCR6 inh: 0
